Laboratory results taken from ChEMBL document CHEMBL1268950, “Fluorescent-tagged sp2-iminosugars with potent β-glucosidase inhibitory activity” (Bioorg Med Chem, 2010).
pKd, pKi: −log10 of the molar value. Calls of active or inactive are those of the source. No cut-off for these calls is given here.

Legend:
[1] = Inhibition of Penicillium decumbens naringinase after 10 to 30 mins
[2] = Inhibition of jack beans alpha-mannosidase after 10 to 30 mins; parameters: species or system Canavalia ensiformis
[3] = Inhibition of Aspergillus niger amyloglucosidase after 10 to 30 mins
[4] = Inhibition of Helix pomatia beta-mannosidase after 10 to 30 mins; details: for pKi: read-out: Ki
Uncharacterized protein [5] = target: T1, Uncharacterized protein (Sus scrofa, UniProt I3LIR5); experiment: Inhibition of pig kidney trehalase after 10 to 30 mins
T1 sequence (I3LIR5 whole entry): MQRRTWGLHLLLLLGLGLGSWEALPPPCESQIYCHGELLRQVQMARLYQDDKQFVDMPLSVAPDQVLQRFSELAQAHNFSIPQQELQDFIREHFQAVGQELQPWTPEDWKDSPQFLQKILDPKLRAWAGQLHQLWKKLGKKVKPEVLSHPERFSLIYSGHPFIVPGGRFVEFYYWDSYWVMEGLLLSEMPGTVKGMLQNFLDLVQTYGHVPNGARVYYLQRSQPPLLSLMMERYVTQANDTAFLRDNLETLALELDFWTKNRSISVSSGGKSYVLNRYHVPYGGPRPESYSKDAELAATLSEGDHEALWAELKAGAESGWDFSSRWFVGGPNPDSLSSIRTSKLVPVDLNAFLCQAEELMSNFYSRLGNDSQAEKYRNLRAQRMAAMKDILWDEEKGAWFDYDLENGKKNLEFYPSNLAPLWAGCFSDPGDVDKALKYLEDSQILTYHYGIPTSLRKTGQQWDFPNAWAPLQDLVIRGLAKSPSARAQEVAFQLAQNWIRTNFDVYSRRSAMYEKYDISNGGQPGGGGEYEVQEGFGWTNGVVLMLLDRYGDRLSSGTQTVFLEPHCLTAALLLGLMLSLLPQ

[6] = Inhibition of almond beta-glucosidase at pH 7.3 after 10 to 30 mins; parameters: species or system Prunus dulcis
Alpha-glucosidase MAL12 [7] = target: T2, Alpha-glucosidase MAL12 (Saccharomyces cerevisiae S288c, UniProt P53341); experiment: Inhibition of yeast alpha-glucosidase after 10 to 30 mins
[8] = target: Alpha-galactosidase (Coffea arabica) (UniProt Q42656); experiment: Inhibition of green coffee bean alpha-galactosidase at 2 mM after 10 to 30 mins
[9] = target: Oligo-1,6-glucosidase IMA1 (Saccharomyces cerevisiae S288c) (UniProt P53051); experiment: Inhibition of yeast isomaltase at 2 mM after 10 to 30 mins
[10] = Inhibition of Aspergillus niger amyloglucosidase at 2 mM after 10 to 30 mins
[11] = Inhibition of jack beans alpha-mannosidase at 2 mM after 10 to 30 mins; parameters: species or system Canavalia ensiformis
Glucosylceramidase = target: T3, Glucosylceramidase (Bos taurus, UniProt Q2KHZ8); experiment: Inhibition of bovine liver beta-glucosidase at 2 mM after 10 to 30 mins
T3 sequence (Q2KHZ8 whole entry): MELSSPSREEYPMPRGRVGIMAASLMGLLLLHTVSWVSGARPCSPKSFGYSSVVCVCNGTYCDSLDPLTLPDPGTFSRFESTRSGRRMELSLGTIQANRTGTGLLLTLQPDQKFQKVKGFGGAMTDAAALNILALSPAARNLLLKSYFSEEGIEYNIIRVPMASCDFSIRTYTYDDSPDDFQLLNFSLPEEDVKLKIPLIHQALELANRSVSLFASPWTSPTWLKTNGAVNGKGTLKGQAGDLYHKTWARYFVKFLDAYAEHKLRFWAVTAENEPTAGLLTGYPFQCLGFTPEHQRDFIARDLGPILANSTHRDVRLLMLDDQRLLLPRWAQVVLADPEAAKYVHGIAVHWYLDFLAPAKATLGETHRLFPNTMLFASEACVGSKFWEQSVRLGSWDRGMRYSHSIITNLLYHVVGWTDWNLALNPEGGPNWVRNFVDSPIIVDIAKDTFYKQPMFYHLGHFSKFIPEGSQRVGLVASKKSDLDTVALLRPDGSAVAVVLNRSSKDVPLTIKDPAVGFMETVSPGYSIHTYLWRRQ

[12] = Inhibition of Helix pomatia beta-mannosidase at 2 mM after 10 to 30 mins
Alpha-glucosidase MAL12 [13] = target: T2, Alpha-glucosidase MAL12; experiment: Inhibition of yeast alpha-glucosidase at 2 mM after 10 to 30 mins
[14] = Binding affinity to almond beta-glucosidase by FRET assay; parameters: species or system Prunus dulcis
Outline: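 Direct titration: almond β-glucosidase 1.25 µM in 0.05 M potassium phosphate pH 7.3, 37 °C. Inhibitor stock (50 µM, made in the enzyme solution) added portion-wise to ~6 µM. Excitation 280 nm. Tryptophan emission read at 339 nm and dansyl emission at 515 nm at 10–15 ratios. Kd from least-squares fit to a 1:1 model. Reverse titration (enzyme into 1.0 µM inhibitor, 515 nm) gave confirmation.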

Uncharacterized protein [15] = target: T1, Uncharacterized protein; experiment: Inhibition of pig kidney trehalase at 2 mM after 10 to 30 mins

Chain of Alpha-galactosidase (Coffea arabica) (Q42656 16-378 limits assumed): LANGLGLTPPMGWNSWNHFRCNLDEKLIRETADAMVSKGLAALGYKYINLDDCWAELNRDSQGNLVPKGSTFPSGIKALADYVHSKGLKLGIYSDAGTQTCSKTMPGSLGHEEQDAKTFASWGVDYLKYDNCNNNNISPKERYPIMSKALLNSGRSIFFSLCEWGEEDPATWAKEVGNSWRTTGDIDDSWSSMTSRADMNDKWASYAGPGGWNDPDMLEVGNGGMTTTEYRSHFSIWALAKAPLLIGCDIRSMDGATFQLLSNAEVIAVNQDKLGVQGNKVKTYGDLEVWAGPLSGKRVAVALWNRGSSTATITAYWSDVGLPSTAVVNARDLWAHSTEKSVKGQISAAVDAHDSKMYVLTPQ
T2 sequence (P53341 whole entry): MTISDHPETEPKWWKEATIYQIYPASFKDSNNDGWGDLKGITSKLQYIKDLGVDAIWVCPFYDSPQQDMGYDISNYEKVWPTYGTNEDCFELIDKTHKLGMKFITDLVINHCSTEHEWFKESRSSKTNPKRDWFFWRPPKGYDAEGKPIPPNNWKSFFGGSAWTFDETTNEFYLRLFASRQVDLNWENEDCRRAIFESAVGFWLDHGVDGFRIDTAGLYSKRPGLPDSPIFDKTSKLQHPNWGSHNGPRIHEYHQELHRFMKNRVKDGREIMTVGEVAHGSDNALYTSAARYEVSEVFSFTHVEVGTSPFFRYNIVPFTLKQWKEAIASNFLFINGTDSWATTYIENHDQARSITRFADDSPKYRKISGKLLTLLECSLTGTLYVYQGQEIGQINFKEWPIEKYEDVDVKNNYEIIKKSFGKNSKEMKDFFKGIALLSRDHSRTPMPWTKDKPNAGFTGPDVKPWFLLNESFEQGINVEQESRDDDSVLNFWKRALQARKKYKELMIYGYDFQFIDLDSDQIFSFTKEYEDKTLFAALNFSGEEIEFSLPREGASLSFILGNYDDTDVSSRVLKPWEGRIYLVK
Chain of Oligo-1,6-glucosidase IMA1 (Saccharomyces cerevisiae S288c) (P53051 whole entry): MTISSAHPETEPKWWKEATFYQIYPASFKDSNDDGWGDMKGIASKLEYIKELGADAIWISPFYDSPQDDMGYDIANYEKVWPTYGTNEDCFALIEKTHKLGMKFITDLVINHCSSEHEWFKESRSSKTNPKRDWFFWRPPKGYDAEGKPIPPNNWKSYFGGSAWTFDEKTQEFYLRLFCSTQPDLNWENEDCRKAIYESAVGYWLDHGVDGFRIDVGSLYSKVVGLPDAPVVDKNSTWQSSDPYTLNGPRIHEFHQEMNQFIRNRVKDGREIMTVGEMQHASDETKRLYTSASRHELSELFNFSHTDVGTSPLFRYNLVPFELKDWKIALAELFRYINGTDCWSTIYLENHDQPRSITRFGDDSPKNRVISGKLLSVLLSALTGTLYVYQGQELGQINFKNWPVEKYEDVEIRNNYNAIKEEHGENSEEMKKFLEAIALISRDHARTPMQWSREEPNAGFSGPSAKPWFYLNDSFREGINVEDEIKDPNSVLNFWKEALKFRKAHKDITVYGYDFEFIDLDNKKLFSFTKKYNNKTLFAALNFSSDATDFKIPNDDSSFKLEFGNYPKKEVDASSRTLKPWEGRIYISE

pKi [1] | pKi [2] | pKi [3] | pKi [4] | pKi (Uncharacterized protein [5]) | pKi [6] | pKi (Alpha-glucosidase MAL12 [7]) | inhibition [8] | inhibition [9] | Ki [10] | Ki [11] | Ki (Glucosylceramidase) | Ki [12] | Ki (Alpha-glucosidase MAL12 [13]) | pKd [14] | Ki (Uncharacterized protein [15]) | Ki [4] | SMILES
6.68 |  |  | 3.41 | 3.53 | 6.44 | 3.61 | inactive | inactive | Not Active | Not Active |  |  |  | 6.70 |  |  | CN(C)c1cccc2c(S(=O)(=O)NCCCC/N=C3\SC[C@@H]4[C@@H](O)[C@H](O)[C@@H](O)[C@@H](O)N34)cccc12
5.92 | 3.63 |  | 3.28 |  | 6.26 | 3.15 | inactive | inactive | Not Active |  |  |  |  |  | Not Active |  | CN(C)c1ccc(-c2cnc(-c3ccc(S(=O)(=O)NCCCC/N=C4\SC[C@@H]5[C@@H](O)[C@H](O)[C@@H](O)[C@@H](O)N45)cc3)o2)cc1

More lines, now with the values behind:

SMILES | pKi [1] | pKi [2] | pKi [3] | pKi [4] | pKi (Uncharacterized protein [5]) | pKi [6] | pKi (Alpha-glucosidase MAL12 [7]) | inhibition [8] | inhibition [9] | Ki [10] | Ki [11] | Ki (Glucosylceramidase) | Ki [12] | Ki (Alpha-glucosidase MAL12 [13]) | pKd [14] | Ki (Uncharacterized protein [15]) | Ki [4]
CCN(CC)c1ccc2cc(C(=O)NCCCC/N=C3\SC[C@@H]4[C@@H](O)[C@H](O)[C@@H](O)[C@@H](O)N34)c(=O)oc2c1 | 7.14 | 3.70 | 3.78 | 4.96 | 4.55 | 6.35 | 3.50 | inactive | inactive |  |  |  |  |  |  |  | 
Cl.NCCCC/N=C1\SC[C@@H]2[C@@H](O)[C@H](O)[C@@H](O)[C@@H](O)N12 | 5.74 |  |  |  | 3.94 | 4.89 |  | inactive | inactive | Not Active | Not Active | Not Active | Not Active | Not Active |  |  | 
CCCCCCCC/N=C1\SC[C@@H]2[C@@H](O)[C@H](O)[C@@H](O)[C@@H](O)N12 | 6.64 |  |  |  | 4.87 | 6.12 |  | inactive | inactive |  | Not Active |  |  | Not Active |  |  | Not Active
